Assay results from ChEMBL document CHEMBL1759925, “Rapidly photoactivatable ATP probes for specific labeling of tropomyosin within the actomyosin protein complex” (Bioorg Med Chem Lett, 2011).
Activity calls are given as the source filed them. No cut-off for these calls is given here.

What was measured:
[1] = species: Gallus gallus; experiment: Binding affinity to chicken skeletal muscle actomyosin at 125 uM after 1 hr followed by 10 mins irradiation with UVA by chemiluminescent method using avidin-horseradish peroxidase conjugate in presence of 1 mM of calcium chloride
Outline: (§1)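 Actomyosin (3.9 µg) was incubated with photoaffinity ATP probe for 1 h in 30 mM Tris–HCl (pH 7.2), 5 mM MgCl₂ and 1 mM CaCl₂, with no EGTA. Samples were then irradiated at 360 nm, separated by 10% SDS–PAGE and blotted to PVDF. Labeled bands were detected by chemiluminescence with avidin-HRP conjugate.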

[2] = species: Gallus gallus; experiment: Binding affinity to chicken skeletal muscle tropomyosin within actomyosin protein complex at 125 uM after 1 hr followed by 10 mins irradiation with UVA by chemiluminescent assay using avidin-horseradish peroxidase conjugate; assay type: tissue-based; conditions: Muscle tissue
Outline: (§2)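 Actomyosin (3.9 µg) was incubated for 1 h with photoaffinity ATP probe in 30 mM Tris–HCl (pH 7.2), 5 mM MgCl₂ and 1 mM EGTA, then irradiated with 360 nm light. Photoproducts were resolved on 10% SDS–PAGE, transferred to PVDF, and labeled proteins visualized by chemiluminescence using avidin-HRP conjugate.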

[3] = species: Gallus gallus; experiment: Binding affinity to chicken skeletal muscle tropomyosin within actomyosin protein complex at 125 uM after 1 hr followed by 10 mins irradiation with UVA by chemiluminescent assay using avidin-horseradish peroxidase conjugate in presence of 1 mM of calcium chloride; outline: as §1
[4] = species: Gallus gallus; experiment: Binding affinity to chicken skeletal muscle tropomyosin within actomyosin protein complex at 125 uM after 1 hr followed by 10 mins irradiation with UVA by SDS-PAGE analysis using coomassie brilliant blue staining; assay type: tissue-based; conditions: Muscle tissue
[5] = species: Gallus gallus; experiment: Binding affinity to chicken skeletal muscle tropomyosin within actomyosin protein complex at 125 uM after 1 hr followed by 10 mins irradiation with UVA by Western blot analysis; assay type: tissue-based; conditions: Muscle tissue; outline: as §2
[6] = species: Gallus gallus; experiment: Binding affinity to chicken skeletal muscle myosin within actomyosin protein complex at 125 uM after 1 hr followed by 10 mins irradiation with UVA by chemiluminescent method using avidin-horseradish peroxidase conjugate in presence of 1 mM of calcium chloride; outline: as §1
[7] = species: Gallus gallus; experiment: Binding affinity to chicken skeletal muscle actin within actomyosin protein complex at 125 uM after 1 hr followed by 10 mins irradiation with UVA by chemiluminescent method using avidin-horseradish peroxidase conjugate in presence of 1 mM of calcium chloride; outline: as §1

| Activity [1] | Activity [2] | Activity [3] | Activity [4] | Activity [6] | Activity [7] | Compound | Activity [5] |
| --- | --- | --- | --- | --- | --- | --- | --- |
| Active | Active | Active | Active | Active | Active | Nc1ncnc2c1ncn2[C@@H]1O[C@H](COP(=O)(O)OP(=O)(O)OP(=O)(O)NCc2ccc(C3(C(F)(F)F)N=N3)cc2)[C@@H](O)[C@H]1O | Active |
| – | Active | – | Active | – | – | Nc1ncnc2c1ncn2[C@@H]1O[C@H](COP(=O)(O)OP(=O)(O)OP(=O)(O)NCc2ccc(C3(C(F)(F)F)N=N3)cc2OCCOCCOCCNC(=O)CCCC[C@@H]2SC[C@@H]3NC(=O)N[C@@H]32)[C@@H](O)[C@H]1O | – |
